The text below walks through data of ChEMBL document CHEMBL1208669, “Synthesis of 2-(pyrimidin-2-yl)-1-phenyl-2,3,4,9-tetrahydro-1H-beta-carbolines as antileishmanial agents” (Eur J Med Chem, 2010).

The term inhibition denotes how much of the control response was suppressed. Usually IC50 stands for the concentration that inhibits the measured activity by half.

Series [1] relates to Leishmania donovani. The series is described as follows: Antileishmanial activity against promastigotes of Leishmania donovani MHOM/IN/80/Dd8 at 500 ug/ml after 72 hrs by luciferase reporter gene assay relative to control. The class given is functional, organism-based. The procedure, abridged: (§1)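 Dd8 promastigotes transfected with firefly luciferase were kept in medium 199 + 10% FCS with antibiotics under G418. Late-log cells were incubated 72 h with serial drug dilutions, with parallel DMSO dilutions as controls. An aliquot was mixed 1:1 with Steady Glo and luminescence read as RLU. % inhibition = (N − n) × 100/N versus untreated control RLU; tested as serial dilutions or single concentration.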
A general note: Reporter assays use an easily measured gene product as a stand-in for the process of interest.

The subject of a further series is J774.A1. The series is described as follows: Selectivity index, ratio of CC50 for mouse J774A1 cells to IC50 for amastigote of Leishmania donovani MHOM/IN/80/Dd8. The series is classed as functional. The procedure, abridged:
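Ratio of CC50 (J774A.1 MTT, 72 h) to IC50 against intracellular amastigotes in J774A.1 macrophages (luciferase read-out, 72 h).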

Series [2] concerns Leishmania donovani. The series can be described thus: Antileishmanial activity against Leishmania donovani. The series is classed as functional, organism-based.
The test system of series [3] is Vero. The series is described as follows: Cytotoxicity against african green monkey Vero cells by MTT assay. The class given is cell-based. The note with it: chlorocebus sabaeus. (Tetrazolium assays rely on reduction of a dye to a coloured formazan, in cell work by metabolically active cells.)
Series [4] concerns KB. The series is described as follows: Cytotoxicity against human KB cells by MTT assay. The class given is functional, cell-based.
For series [5], the system named is C-33-A. The series can be described thus: Cytotoxicity against human C33A cells by MTT assay. The class given is functional, cell-based.
Series [6] deals with DU-145. The series is described as follows: Cytotoxicity against human DU145 cells by MTT assay. The series is classed as functional, cell-based.
The test system of series [7] is Leishmania donovani. The series can be described thus: Antileishmanial activity against amastigote of Leishmania donovani MHOM/IN/80/Dd8 infected in mouse J774A1 cells at 0.25 to 10 ug/ml after 72 hrs by luciferase reporter gene assay. The series is classed as functional, organism-based. The note with it: j774.a1. In short, it runs like this:
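J774A.1 macrophages were seeded at 1.5 × 10⁴ cells/well in RPMI-1640 + 10% FCS, 37 °C, CO₂, for 24 h. They were then infected with stationary-phase luciferase-transfected Dd8 promastigotes (2.25 × 10⁵/well), which transform to amastigotes. Compounds (0.25–10 range) were added in fresh medium for 72 h. Medium was removed, PBS and Steady Glo added, and luminescence read. Inhibition vs untreated controls; IC50 by logit regression.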

Series [8] concerns Leishmania donovani. The series is described as follows: Antileishmanial activity against promastigotes of Leishmania donovani MHOM/IN/80/Dd8 after 72 hrs by luciferase reporter gene assay relative to control. The series is classed as functional. In short, it runs like this: as §1
Series [9] deals with MCF7. The series is described as follows: Cytotoxicity against human MCF7 cells by MTT assay. The series is classed as functional, cell-based.
For series [10], the system named is Vero. The series can be described thus: Cytotoxicity against african green monkey Vero cells up to 50 ug/ml by MTT assay. The note with it: chlorocebus sabaeus. The class given is cell-based.
For series [11], the system named is DU-145. The series is described as follows: Cytotoxicity against human DU145 cells up to 50 ug/ml by MTT assay. The series is classed as functional, cell-based.
For series [12], the system named is MCF7. The series is described as follows: Cytotoxicity against human MCF7 cells up to 50 ug/ml by MTT assay. The class given is functional, cell-based.
In series [13] the test system is C-33-A. The series is described as follows: Cytotoxicity against human C33A cells up to 50 ug/ml by MTT assay. The series is classed as functional, cell-based.
Series [14] deals with KB. The series can be described thus: Cytotoxicity against human KB cells up to 50 ug/ml by MTT assay. The class given is functional, cell-based.

Values after ≈ are worked out from the molar mass of the structure shown. Active and inactive are the calls of the source. The rule behind the calls is not given here.

The molecule sodiumstilbogluconate came in with an inhibition in the series with Leishmania donovani [1] of 40%. Moreover, the Ratio CC50/IC50 in the series with J774.A1 is 6.38.

In the series with Leishmania donovani [2], `C=CC1CN2CCc3c([nH]c4ccccc34)[C@@H]2C[C@@H]1[C@@H](C(=O)OC)[C@H]1NCCc2c1[nH]c1ccccc21` (some centres not stated) [BUCHTIENINE] yielded an IC50 greater than 0.3 µg/mL.

With `Clc1cc(Cl)nc(N2CCc3c([nH]c4ccccc34)C2c2ccc3c(c2)OCO3)n1` (racemic), the IC50 in the series on Vero [3] is 8.2 µg/mL (≈ 18.7 µM); in the series on KB [4] it was 3.9 µg/mL (≈ 8.88 µM); with C-33-A [5], 3.3 µg/mL (≈ 7.51 µM); with DU-145 [6], 8.9 µg/mL (≈ 20.3 µM); with Leishmania donovani [7], “Not Active”; in the series on MCF7 [9], 4.3 µg/mL (≈ 9.79 µM). The “inhibition (INH)” value in the series on Leishmania donovani [8] was found to be 33.57%.

`COc1ccc(C2c3[nH]c4ccccc4c3CCN2c2nc(N3CCOCC3)cc(N3CCOCC3)n2)cc1OC` (racemic): the Activity result in the series on Vero [10] is given as “Non-toxic”. The outcome in the series on DU-145 [11], in the series with MCF7 [12], with C-33-A [13] and with KB [14] was inactive. For the same molecule, the IC50 entry with Leishmania donovani [7] is on record as “Not Active”. In addition, the “inhibition (INH)” value in the series with Leishmania donovani [8] stood at 85.31%.
